According to the EternaBench riboswitch data:

Test system: MS2 coat protein
Assay: apparent Kd, MS2 coat protein; higher = weaker binding; RNA-MaP array; FMN 200 µM where present
How it was run: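 The titrant was SNAP-549-labelled MS2 coat protein, run from 0.7 or 1.5 nM in doubling steps to 3 µM. It was applied to designs transcribed by stalled E. coli RNA polymerase on Illumina sequencing-chip clusters, without ligand first and then with constant ligand, in 100 mM Tris-HCl pH 7.5, 80 mM KCl, 4 mM MgCl2, BSA, DTT, yeast tRNA and Tween-20. The apparent Kd is the median of filtered per-cluster binding-curve fits, with green signal normalised to red-channel RNA signal and control-cluster median Fmax.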

[1] = designed as: OFF switch for flavin mononucleotide, no ligand
[2] = ligand present: flavin mononucleotide, designed as: OFF switch for flavin mononucleotide
[3] = designed as: ON switch for flavin mononucleotide, no ligand
[4] = ligand present: flavin mononucleotide, designed as: ON switch for flavin mononucleotide

Row | Sequence | apparent Kd [1] | apparent Kd [2] | apparent Kd [3] | apparent Kd [4]
1 | UAAUAAUAAUAAUACGUCAUUACAUGAGGAUCACCCAUGUAUAAGGAUAUGCAGUGGAAUACACUGCAGAAGGUAUACAAGACG | 22.6 nM | 26.7 nM | – | –
2 | UGUCGGAGCAGAGGAUAUUACAUGAGGAUCACCCAUGUAUGAACCAAUAGGUGGAAACAGCAAUGUAAGAAGGCUGCUCCGACA | 178 nM | 481 nM | – | –
3 | ACGUUUAAUACAGGAUAUGUUCUUAUACUAUAGAUUGGUUAUUACUUAAUUACAGAAGGGUAGAACAUGAGGAUCACCCAUGUA | – | – | 507 nM | 261 nM
4 | UCCUUGUCCUGAGGAUAUCCGCGGUUCCCAAAAGGAGAAGGCAGGACAUGAGGAUCACCCAUGUACCCAGAACACGUGCAGAGU | 14.6 nM | 90.9 nM | – | –
5 | CCAUAAAAGAUCCAUUUUUACAACAUGAGGAUCACCCAUGUGCAGGAUAUCGUGAAAGUAAAAUACGAGAAGGGCAAGAACUGC | 106 nM | 130 nM | – | –
6 | GGAUCUUGGGUCAGGAUAUGCUGAUAGUUAUGUCAGCAGAAGGGACAUGAGGAUCACCCAUGUGCUUGGUUUUG | 12.9 nM | 39.6 nM | – | –
7 | AUAUUAAUAUAGGAUAUCGAAUUUAUUAAUUAUCGAGAAGGAUAAACAUGAGGAUCACCCAUGUGGUAUCAUGG | 181 nM | 225 nM | – | –
8 | CGUCGAUACCAGAAGGACAUGAGGAUCACCCAUGUAGGAUAUGGGUGACCGGGAUGGUGGACACGGUGCCCGGGCACAUGCGAC | – | – | 81.8 nM | 14.9 nM
9 | UGUCGGAGCAGAGGAUAUUACAUGAGGAUCACCCAUGUAUGAACCAAUAGCUGGAAACAGCAAUGUAAGAAGGCUGGUCCGACA | 12.4 nM | 143 nM | – | –
10 | UUUCAGUUCACAUGAGGAUCACCCAUGUCGGUUCGCCCGGACAGAAGGCACCCAUGACAAUGCGGUGAGGAUAUGUCAACAAGG | – | – | 143 nM | 19.1 nM
11 | GUACGUGGACAGAAGGCGACAUGAGGAUCACCCAUGUUGGCUCGCGUAUGAGCAAUCCGCAUGAUUGAGGAUAUGUCUGCGGGC | 9.05 nM | 49.7 nM | – | –
12 | GUAGCUAUCGGAGGAUAUUCAUACCGGAAAAGGACAUGAGGAUCACCCAUGUGGCGAAAGCCUUGGGAGAAGGCCGAUAGCUAC | – | – | 94.2 nM | 6.77 nM
13 | CUUGUGUGAGGAUAUCAGUAGUAGUACGAUAGUAUUACUGCUGAGAAGGCACAUGAGGAUCACCCAUGUUCUUC | 28.1 nM | 24.1 nM | – | –
14 | GGAUGACAUAGUCAUCCUUAACGAACAUGAGGAUCACCCAUGUAGGAUAUGCUACUCAAAGAGUAGCAGAAGGGCGUGUGUCUU | 42.6 nM | 49 nM | – | –
15 | AUCAGCUCGUCAGGAUAUACGUCACUGCGUCAGCAGUGUGGUAAGAUCACAUGAGGAUCACCCAUGUAGAAGGGCCGAGCUGAU | 12.2 nM | 184 nM | – | –
16 | AAUAUGAGCUGGUUAUAAAACCUGACAUGAGGAUCACCCAUGUAGGAUAUCAGCACGAUAAGUGCUGAGAAGGACAUCCAGCUC | 13.4 nM | 14 nM | – | –
17 | CUAAAUCAUGUAGGAUAUGCAUGGCGAAGCUACGCAGAAGGACAUGAGGAUCACCCAUGUCUCUCCGUCUGCGUACAGACGGAG | 20.5 nM | 119 nM | – | –
18 | GGAGCCGGCACUGAGGAUAUUCAUAUUAAAACAUGAGGAUCACCCAUGUAGGCCAGAAGGCCUUGGGAGAAGGCAGGUCGACUCG | – | – | 406 nM | 28.9 nM
19 | AAAAGUCCUGAGGAUAUCGAAACUCCAUUAGGACGAGAAGGCGGGACAUGAGGAUCACCCAUGUGGGCGAGCUC | 232 nM | 475 nM | – | –
20 | UGGUACUAGGGAGGAUAUGGGAAGCUACAUGAGGAUCACCCAUGUUUAAGAAUGCCGAGAGGCAACUAGAAGGCCCUAGUACCU | – | – | 30.2 nM | 5.56 nM
21 | UUCAUGUGAGGAUAUGUGAUCUGCUUUCUGUUUAGAUGAUCACAGAAGGCACAUGAGGAUCACCCAUGUAGAUC | – | 22.6 nM | – | –
22 | AAAUCAGUAGGAUAUACGAUUUUAUGCUAGAUAGAGGAGCCACAUGAGGAUCACCCAUGUAGAAGGACUAGAUA | 17.1 nM | 19.9 nM | – | –
23 | UCCCUAAGGCAGGCCGACCAUACAUGAGGAUCACCCAUGUCGAGAAGGUGCUCACGGGUGGGUGGCAAGGAUAUCGGGUCGGAU | – | – | 92.9 nM | 43.6 nM
24 | CUUAGACAUGAGGAUCACCCAUGUGAGGAUAUGAUGCAGCAGUGGUCUACGCUGUGCAUCAGAAGGCACAUAUG | 120 nM | 155 nM | – | –

Row | Sequence | apparent Kd [1] | apparent Kd [2] | apparent Kd [3] | apparent Kd [4]
25 | AUGAGUGUAAUGAUAGAGCCACUGCAGGAUAUCACAUGAGGAUCACCCAUGUGUCAGCCUCGGAGUGAGAAGGGCGGUUUCUUA | 5.65 nM | 9.7 nM | – | –
26 | GCACAUGGCAUAGGAUAUAGUUCUAUUGUUUAAAUAGGUAGUUGGACUUAACUAGAAGGAUGUUACAUGAGGAUCACCCAUGUU | – | – | 11.2 nM | 11.3 nM
27 | AACCGACAUGAGGAUCACCCAUGUAAGGAUAUCCACGGACAACGCCAUAGUUGCCGGCGGAGAAGGUGCGUGGU | 26 nM | 46 nM | – | –
28 | CCGUUACAUGAGGAUCACCCAUGUGAGGAUAUCGAUGUGACUGGCAGCGUGCGGGACUCGAGAAGGCACUUGGC | 74.6 nM | 58.5 nM | – | –
29 | AAGAAGUCAGGAUAUGCUGCUCGUCACUUGCGUGAUGAGUAGCAGAAGGGACAUGAGGAUCACCCAUGUAAAGU | 51.6 nM | 79.7 nM | – | –
30 | UAUAUACAUGAGGAUCACCCAUGUCAGGAUAUGCGCCGAUUAUAUACAUAAGAUCGGUGCAGAAGGGACACUAA | 35.5 nM | 67.2 nM | – | –
31 | CUAUUUAGUGCCUCAUGUACAUGAGGAUCACCCAUGUUAACUUAGGAUAUAUUUAUAUUGAUAGAGUAGAAGGAAGUACUAUUU | 22 nM | 18.8 nM | – | –
32 | UGGUACUAGGGAGGAUAUGGGAACAUACAUGAGGAUCACCCAUGUUUAAGAAUGCCGAGAGGCAACUAGAAGGCCCUAGUACCU | – | – | 15.7 nM | 4.96 nM
33 | UUUUUUGUUGUGAGGAUAUCGUAUUUUUUUUGUUACGAGAAGGCACAUGAGGAUCACCCAUGUUUCUUGAUGUU | 13.6 nM | 28.6 nM | – | –
34 | GCCCGGGCAGGAUAUGCAGGCCCGGGAAACCGGGCCAUGGGACAUGAGGAUCACCCAUGUAGAAGGGCCCGGGC | 17.1 nM | 17.3 nM | – | –
35 | GUUUAUUUACAGAAGGUGUUUUACAUGAGGAUCACCCAUGUUUAAAUUUAUAAAGAAUUUAUUUACAAGGAUAUGUACAAUUUU | – | – | 34.1 nM | 19 nM
36 | UGUUGUUCAGGAUAUGAUGUAUAAUACAUGAGGAUCACCCAUGUAGAUCCUGAAUUGGCGUCAGAAGGGAAUGUUG | 19.3 nM | 21.9 nM | – | –
37 | GCUGCAUAUGAGAAGGCGAUCAUGAAACAUGAUCGAGGAUAUCAUGUUUACAUGAGGAUCACCCAUGUAUGGGUAUAAUGCAGC | – | – | 492 nM | 14 nM
38 | UUAAAUCAUGUAGGAUAUGCAUGGCGAAGCUACGCAGAAGGACAUGAGGAUCACCCAUGUGCUAGCUACCGGAUACGGUGGCAA | 60.7 nM | 264 nM | – | –
39 | AGAGAAUAGUCAGGAUAUGAGAAUAGAUAGAGCUCAGAAGGGACACAUGAGGAUCACCCAUGUGAAGUCUUGAGGCUGCGUGGA | 14.8 nM | 14.2 nM | – | –
40 | CGUGUCAUCGAGAAGGCCUCAACAUGAGGAUCACCCAUGUUGUAAUAUGGGAGGAUAUCGAUGAUACAGCUACGUUUCGUAGCU | – | – | 18.8 nM | 5.8 nM
41 | AUCUUUAAGGUAGGAUAUAGUAUGAUGGUUUAAUUAGAAGGAUCUCACAUGAGGAUCACCCAUGUAAUAGGAUUACCCAUGUAU | 54 nM | 43.6 nM | – | –
42 | AUAUCGUCAGGAUAUGCUAGUAAAUGUUUCAUUUCUUCAUAGCAGAAGGGACAUGAGGAUCACCCAUGUAAGUC | 37.6 nM | 39.6 nM | – | –
43 | CUAUUCCGAGGAUAUACAUGAGGAUCACCCAUGUCGGGCCUCAGCGUUUAGCGCGUAAGUAGAAGGUGGGUUUC | 32.3 nM | 37.8 nM | – | –
44 | UUAUGGUUCAAGAAGGAUGUAUUUGACUUAUACAUAGGAUAUUGUUAAAUUGAUAAUUAAUGUAACAUGAGGAUCACCCAUGUA | – | – | 8.1 nM | 7.39 nM
45 | AGAUGGCGAGGAUAUACAUGAGGAUCACCCAUGUGAAGAAUAAUAGUGAGGAAGAAAAGUAGAAGGCGCUGUCA | 45.5 nM | 209 nM | – | –
46 | UCUAUGAAGAUUCGUCAAUACAGUUAGGAUAUGAGAUACAUGAGGAUCACCCAUGUGCAUGUGGAUUAGAAGGAACAAUUAUCU | 33.2 nM | 30.8 nM | – | –
47 | UGAUAGGACAGAGGAUAUACAGAUAGGAUCUACUAUCAAACAGUCCUAACAUGAGGAUCACCCAUGUAGAAGGCUGUCCUAUCU | 20.9 nM | 79.2 nM | – | –
48 | GUAGCAACAUGAGGAUCACCCAUGUAGGAUAUCGCUAUUGUAAUCAUGAAACAUGAUUACAAUAGCGAGAAGGACAUAUGCUAG | 14.9 nM | 12.8 nM | – | –
